From ChEMBL document CHEMBL1250432, “Pteridine-sulfonamide conjugates as dual inhibitors of carbonic anhydrases and dihydrofolate reductase with potential antitumor activity” (Bioorg Med Chem, 2010) come the findings set out here.

Activity calls are given as the source filed them. No cut-off for these calls is given here.

The target of one test is Carbonic anhydrase 9 (Homo sapiens, UniProt Q16790). Kind of test: Inhibition of human recombinant carbonic anhydrase 9 after 15 mins by stopped flow CO2 hydration assay.
A further test concerns PC-3. The test is described as follows: Antiproliferative activity against human PC3 cells after 72 hrs by MTT assay. It is filed as functional, cell-based. The note with it: PC-3, 72 h. Summed up: (§1)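 A549 (ATCC) and PC3 cells kept in RPMI-1640 with 10% heat-inactivated FBS, 2 mM glutamine and 1 mM sodium pyruvate at 37 °C in humidified 5% CO2. Seeded at about 5000 cells/well and exposed continuously for 72 h to a range of inhibitor concentrations, with MTX as control. Viability read by MTT assay; IC50 reported.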
(Tetrazolium dyes change colour on reduction, which living cells bring about.)

The target in the next test is Dihydrofolate reductase (Lactobacillus casei, UniProt P00381). The test is described as follows: Inhibition of Lactobacillus casei DHFR by spectrophotometric analysis. Set-up: species or system Lacticaseibacillus casei.
A further test concerns A549. The test is described as follows: Antiproliferative activity against human A549 cells after 72 hrs by MTT assay. The class given is functional, cell-based. The following applies: A549, 72 h. Put shortly: as §1
For test [1], the target named is Dihydrofolate reductase (Lactobacillus casei) (UniProt P00381). The test is described as follows: Inhibition of Lactobacillus casei DHFR at 0.5 mM by spectrophotometric analysis. The note with it: Lacticaseibacillus casei. Summed up: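 L. casei DHFR activity followed spectrophotometrically as the fall in absorbance at 340 nm from NADPH oxidation, with and without inhibitor, at 30 °C. Inhibitor tested at 0.5 mM, the highest concentration used.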
Chain of Dihydrofolate reductase (Lactobacillus casei) (P00381 whole entry): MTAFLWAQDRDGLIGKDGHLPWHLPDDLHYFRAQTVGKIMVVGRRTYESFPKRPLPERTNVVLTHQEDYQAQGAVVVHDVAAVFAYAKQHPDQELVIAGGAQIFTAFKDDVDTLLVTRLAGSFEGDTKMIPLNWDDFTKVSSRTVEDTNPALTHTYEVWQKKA

Chain of Dihydrofolate reductase (P00381 whole entry): as above

A word on the Ki: it is a measure of affinity in units of concentration, obtained from inhibition or displacement. As usually defined, the IC50 is the concentration that inhibits the measured activity by half. Consider `Nc1nc(N)c2nc(CNc3ccc(C(=O)NCCc4ccc(S(=O)(=O)O)cc4)cc3)cnc2n1`, for which the Ki at Carbonic anhydrase 9 is over 1 µM. Moreover, the figures for the IC50 with PC-3 and against Dihydrofolate reductase were 500 µM and 1.3 µM, respectively.

On to `CN(Cc1cnc2nc(N)nc(N)c2n1)c1ccc(C(=O)N[C@@H](CCC(=O)O)C(=O)O)cc1` [METHOTREXATE], for which the IC50 was 0.001 µM in the test on PC-3 and 0.005 µM in the test on A549.

Regarding `Nc1nc(N)c2nc(CNCCc3ccc(S(=O)(=O)O)cc3)cnc2n1`, in test [1], the inhibition result was “inactive”. The Ki on Carbonic anhydrase 9 is over 1 µM. Also, in the test on PC-3, half-maximal inhibition (IC50) required 460 µM.

Take `Nc1nc(N)c2nc(CNCCc3ccc(S(N)(=O)=O)cc3)cnc2n1`: in test [1], the inhibition entry was “inactive”. Also, half-maximal inhibition in the test on PC-3 (IC50) was put at 300 µM.

For the molecule `Nc1nc(N)c2nc(CNc3ccc(S(N)(=O)=O)cc3)cnc2n1`, on Carbonic anhydrase 9, the Ki came to 0.0021 µM. The IC50 in the test on PC-3 is 550 µM; against Dihydrofolate reductase, 2.5 µM.

For `Nc1nc(N)c2nc(CNc3ccc(C(=O)NCCc4ccc(S(N)(=O)=O)cc4)cc3)cnc2n1`, the Ki on Carbonic anhydrase 9 is 0.0025 µM. Also, the IC50 with PC-3 worked out at 400 µM; in the test on A549, 2000 µM; against Dihydrofolate reductase, 20 µM.

As for `CN(Cc1cnc2nc(N)nc(N)c2n1)c1ccc(C(=O)NCCc2ccc(S(N)(=O)=O)cc2)cc1`, the Ki on Carbonic anhydrase 9 came to 0.0037 µM. Besides, the IC50 in the test with PC-3 turned out to be 500 µM; on Dihydrofolate reductase, 1.8 µM.

Regarding `Nc1nc(N)c2nc(CNc3ccc(S(=O)(=O)O)cc3)cnc2n1`, the Ki at Carbonic anhydrase 9 is over 1 µM. Further, the IC50 in the test on PC-3 came out at 500 µM; against Dihydrofolate reductase, 2 µM.
